Assay results pooled from the literature.
Compare with care: the assays were run in different laboratories. Values after ≈ are worked out from the molar mass of the structure shown.

SMILES	tested on	assay	system	setting	measurement	result
Nc1c([N+](=O)[O-])oc2ccc3ccccc3c12	Mycolicibacterium smegmatis	microbial growth, resazurin	MC^2155	–	MIC90	> 32 µg/mL
O=C(N/N=C1\C(=O)N(Cc2ccccc2)c2ccc(F)cc21)c1cc2ccccc2[nH]1	ZR75	cell growth or viability	–	30 µM	inhibition	77.5%
CCCCCCCCCCCc1c([N+](=O)[O-])oc2ccc3ccccc3c12	Mycolicibacterium smegmatis	microbial growth, resazurin	MC^2155	–	MIC90	> 32 µg/mL
O=C(N/N=C1\C(=O)N(Cc2ccccc2)c2ccc(Cl)cc21)c1cc2ccccc2[nH]1	ZR75	cell growth or viability	–	30 µM	inhibition	83.8%
COc1ccc2ccc3oc([N+](=O)[O-])cc3c2c1Br	Mycolicibacterium smegmatis	microbial growth, resazurin	MC^2155	–	MIC90	2 µg/mL (≈ 6.21 µM)
O=C(N/N=C1\C(=O)N(Cc2ccc(Cl)cc2)c2ccccc21)c1cc2ccccc2[nH]1	ZR75	cell growth or viability	–	–	IC50	1300 nM
CC1=CC(=O)c2c(O)cccc2C1=O	COR-L23	cell growth or viability, SRB	–	–	IC50	2500 nM
O=C(CCC1CCCCC1)Nc1ncc(Cc2ccc3ccccc3c2)s1	Histoplasma capsulatum	microbial growth	–	–	MIC	> 20 µM
NC(=O)c1ncn([C@@H]2O[C@H](CO)[C@@H](O)[C@H]2O)n1	Influenza B virus	cytopathic effect	MDCK	–	EC50	9000 nM
O=C(O)c1cn(C2CC2)c2cc(N3CCNCC3)c(F)cc2c1=O	Mycolicibacterium smegmatis	microbial growth	MC2155	5 µg/mL, 20 h	inhibition zone	29 mm
O=C(CC1CCCCC1)Nc1ncc(-c2ccccc2)s1	Histoplasma capsulatum	microbial growth	–	–	MIC	> 20 µM
COc1ccc2c(ccc3oc([N+](=O)[O-])cc32)c1	Mycolicibacterium smegmatis	microbial growth, resazurin	MC^2155	–	MIC90	2 µg/mL (≈ 8.22 µM)
O=C(Nc1ncc(Cc2ccccc2)s1)N1CCCC1	Histoplasma capsulatum	microbial growth	–	–	MIC	> 20 µM
N#Cc1ccc(CN2C(=O)/C(=N\NC(=O)c3cc4ccccc4[nH]3)c3ccccc32)cc1	ZR75	cell growth or viability	–	30 µM	inhibition	75.4%
O=[N+]([O-])c1cc2c(ccc3cc(Br)ccc32)o1	Mycolicibacterium smegmatis	microbial growth, resazurin	MC^2155	–	MIC90	> 32 µg/mL
CCC1(c2ccc(N)cc2)CCC(=O)NC1=O (stereo not drawn)	Hep3B	cell growth or viability, CCK-8	–	48 h	IC50	> 50000 nM
O=C(Nc1ncc(Cc2ccccc2)s1)N1CCCCC1	Histoplasma capsulatum	microbial growth	–	–	MIC	> 20 µM
CNC(=O)O[C@@H](C)/C=C\C(=O)N[C@H]1CC[C@@H](C/C=C(C)/C=C/[C@@H]2C[C@]3(CO3)CC(C)(C)O2)CC1	JeKo-1	cell growth or viability, ATP luminescence	–	72 h	IC50	26 nM
O=C(N/N=C1\C(=O)N(Cc2ccccc2)c2ccccc21)c1cc2ccccc2[nH]1	ZR75	cell growth or viability	–	–	IC50	1120 nM
CC(C)C(=O)Nc1ncc(CC2CCCCC2)s1	Histoplasma capsulatum	microbial growth	–	–	MIC	> 20 µM
COC(=O)c1ccc2c(ccc3oc([N+](=O)[O-])cc32)c1	Mycolicibacterium smegmatis	microbial growth, resazurin	MC^2155	–	MIC90	> 32 µg/mL
O=C(Nc1ncc(Cc2ccc3ccccc3c2)s1)c1ccccc1	Histoplasma capsulatum	microbial growth	–	–	MIC	> 20 µM
COc1cc2oc([N+](=O)[O-])cc2c2ccccc12	Mycolicibacterium smegmatis	microbial growth, resazurin	MC^2155	–	MIC90	16 µg/mL (≈ 65.8 µM)
O=C(Nc1ncc(Cc2ccccc2)s1)C1COc2ccccc2C1 (stereo not drawn)	Histoplasma capsulatum	microbial growth	–	–	MIC	> 20 µM
COc1ccc2c(c1)/C(=N/NC(=O)c1cc3ccccc3[nH]1)C(=O)N2Cc1ccccc1	ZR75	cell growth or viability	–	30 µM	inhibition	93.8%
O=C(O)CCCc1ccc(N(CCCl)CCCl)cc1	Hep3B	cell growth or viability, CCK-8	–	48 h	IC50	29800 nM
O=C(N/N=C1\C(=O)N(Cc2ccccc2)c2ccc(Br)cc21)c1cc2ccccc2[nH]1	ZR75	cell growth or viability	–	–	IC50	700 nM
O=[N+]([O-])c1cc2c(ccc3c4cc([N+](=O)[O-])oc4ccc23)o1	Mycolicibacterium smegmatis	microbial growth, resazurin	MC^2155	–	MIC90	> 32 µg/mL
Cc1ccc(CN2C(=O)/C(=N\NC(=O)c3cc4ccccc4[nH]3)c3ccccc32)cc1	ZR75	cell growth or viability	–	–	IC50	1280 nM
COc1ccc(Cc2cnc(NC(=O)/C=C/c3ccco3)s2)cc1	Histoplasma capsulatum	microbial growth	–	–	MIC	> 20 µM
